Assay results from the RNAGym collection of RNA variant scans (doi:10.1126/science.aae0568).
Fewer inactive variants are shown than the library holds.

B1: tRNA (parent)
chain: GUUCCGUUGGCGUAAUGGUAACGCGUCUCCCUCCUAAGGAGAAGACUGCGGGUUCGAGUCCCGUACGGAACG

Variants of: B1
Assay: yeast fitness relative to wild type (ratio to wild type); higher = fitter; tRNA-Arg(CCU), competitive growth, 37 C, YPD
Procedure, shortened: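 Gene amplicons from the start population and from each of six end populations were read by 100-nucleotide paired-end sequencing. Those end populations came from pooled Saccharomyces cerevisiae strains carrying tRNA-Arg(CCU) gene variants at the native locus, competed in YPD at 37°C for 24 hours. Fitness relative to wild type was worked out from changes in genotype frequencies. Genotypes needed ≥ 100 starting reads, and estimates < 0.5 were set to 0.5.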
Work on C29G A42C G51A A70U yielded a yeast fitness of no more than 0.5. For C29U U35C A42U C61U C66A, the yeast fitness was no more than 0.5. Variant C29G A40U G67C has a yeast fitness of 0.517. In the case of C29G C30U G58A, the yeast fitness is reported as 0.608. Variant C29U C46U has a yeast fitness of 0.929. With C29U C46A the yeast fitness was 0.932. Work on C29G A36G A65C yielded a yeast fitness of no more than 0.5. C29U G38C C46A showed a yeast fitness of no more than 0.5. Variant C29G G48A U59C has a yeast fitness of no more than 0.5. For C29U C34U G48C G52A, the yeast fitness was no more than 0.5. C29U A65C A69C showed a yeast fitness of no more than 0.5. C29G U47A G48A showed a yeast fitness of 0.553. For C29U U53C C55G C62A, the yeast fitness was no more than 0.5. For C29G G48A A65G C66U, the yeast fitness was no more than 0.5. C29U G38C U64C gave a yeast fitness of no more than 0.5. With C30A A37C the yeast fitness was 0.772. With C30A C31A C60U C62G the yeast fitness was no more than 0.5. In the case of C29G C55U A65C A70U, the yeast fitness is reported as 0.532. Work on C29U C49G C60A yielded a yeast fitness of no more than 0.5. C29U C34U G41A G67A A70U showed a yeast fitness of no more than 0.5. C29G C33U G68A gave a yeast fitness of no more than 0.5. Work on C29G U32G G38A C46U A70U yielded a yeast fitness of no more than 0.5. Work on C29U U35A G38C A45U U59C yielded a yeast fitness of no more than 0.5. C30A A40G U59G A70C showed a yeast fitness of no more than 0.5. Variant C29U C31U U54G A65C G67A has a yeast fitness of 0.549. Variant C29U C31U has a yeast fitness of 0.846. Work on C29U G51A yielded a yeast fitness of 0.883. In the case of C29G A37U C46U, the yeast fitness is reported as no more than 0.5. C29U G58C A65G showed a yeast fitness of 0.61. For C29U C46G G56A C60A C62G C66A, the yeast fitness was 0.543. For C30A A37C G38C, the yeast fitness was no more than 0.5. Variant C30A A36G G67C has a yeast fitness of 0.537. Work on C29G U32C A70C yielded a yeast fitness of 0.555. For C29U C33U A40G U47A, the yeast fitness was no more than 0.5. C29G G41A U47G showed a yeast fitness of no more than 0.5. Variant C29U C33U G39C A57U has a yeast fitness of no more than 0.5. For C29G A43U, the yeast fitness was 0.594. C29G A40C A43G A45C U47C C62U A69C gave a yeast fitness of no more than 0.5. With C30A the yeast fitness was 0.998. Variant C29G G39C U47A has a yeast fitness of 0.978. In the case of C29G A36U C49U C60U, the yeast fitness is reported as no more than 0.5. Work on C29G A65G yielded a yeast fitness of 0.713. C29G A65C showed a yeast fitness of 0.564. Variant C29G C30U A36C G39A C46G has a yeast fitness of 0.52. For C29U U53A C61U, the yeast fitness was 0.685. Variant C29U A42U A43U A57C A70G has a yeast fitness of 0.577. C29U G67A gave a yeast fitness of 0.771. With C29U G67C the yeast fitness was 0.848. Work on C29G U32A A65U yielded a yeast fitness of no more than 0.5. Work on C29G G48A G67C yielded a yeast fitness of no more than 0.5. C30A A37C G41A A43U G44C gave a yeast fitness of no more than 0.5. Variant C29G C30U C46U G48A G56A C61U C62G has a yeast fitness of no more than 0.5. C30A A65U gave a yeast fitness of 0.802. With C30A A65G the yeast fitness was 1.02. C30A A65C showed a yeast fitness of 0.814. C30A C34G G50A C62U C66A gave a yeast fitness of no more than 0.5. With C29U C30A A65U the yeast fitness was no more than 0.5. C29U U32A A69U gave a yeast fitness of 0.6. Work on C29G A36G C55U yielded a yeast fitness of no more than 0.5. Work on C29G A57C C66G yielded a yeast fitness of no more than 0.5. C29U A43C G63A gave a yeast fitness of 0.699. C29G A43G A45C showed a yeast fitness of no more than 0.5. In the case of C29G G38C C49U A65U, the yeast fitness is reported as no more than 0.5. In the case of C29U C30U A43U A65U, the yeast fitness is reported as 0.588. For C29G C49G G63C, the yeast fitness was no more than 0.5. C29G A37U U59C C66G showed a yeast fitness of 0.687. C29G A40C A57C showed a yeast fitness of 0.551. Variant C29G C49G A57G has a yeast fitness of 0.6. Work on C29U A43G U53G G63A yielded a yeast fitness of no more than 0.5. For C29U G38C G39A A65G C66A G67A, the yeast fitness was no more than 0.5. C30A A65U A69C showed a yeast fitness of 0.692. C29U G63A A70U showed a yeast fitness of 0.6. Work on C29G A40U G50C yielded a yeast fitness of 0.636. Variant C29U C34A has a yeast fitness of 0.761. C30A C49A C60U gave a yeast fitness of no more than 0.5. Work on C29U C55U A65G yielded a yeast fitness of no more than 0.5. With C29U G52C the yeast fitness was 0.579. For C29G U35C U54C U64C, the yeast fitness was no more than 0.5. C29U A37G C61G A69U showed a yeast fitness of no more than 0.5. In the case of C29G G44A G58C, the yeast fitness is reported as no more than 0.5. In the case of C29U A43C G51A, the yeast fitness is reported as no more than 0.5. In the case of C29U A69C, the yeast fitness is reported as 0.939. For C30A C34U G63C, the yeast fitness was 0.698. With C29G A36G G38A A45G the yeast fitness was no more than 0.5. Variant C29G C46G G48C has a yeast fitness of 0.533. Variant C29U A42U A45C has a yeast fitness of 0.51. With C29U U32G A43U G44C C61U the yeast fitness was 0.509. Work on C29U U32C yielded a yeast fitness of 0.981. In the case of C30A A37U A40U C49U, the yeast fitness is reported as no more than 0.5. Work on C29U C31G G38A G51A G58C yielded a yeast fitness of no more than 0.5. In the case of C30A A40C C46U C60U C66U, the yeast fitness is reported as no more than 0.5. In the case of C29G A36U A65U, the yeast fitness is reported as no more than 0.5. Variant C29G C46A G68A has a yeast fitness of no more than 0.5. C29G A37G A70G showed a yeast fitness of 0.562. Work on C29U A57G C60G U64C yielded a yeast fitness of 0.609. C29U showed a yeast fitness of 0.989. In the case of C29G U32C A36G, the yeast fitness is reported as 0.597. In the case of C29U C61U G63C, the yeast fitness is reported as no more than 0.5. C29U C33A C34U G51C U64A C66U A69C gave a yeast fitness of no more than 0.5. For C29G C49G C60G, the yeast fitness was no more than 0.5. C29G G44C C49A U64C showed a yeast fitness of no more than 0.5. Work on C29U C31U C66U yielded a yeast fitness of 0.591. In the case of C29G C30A C49U, the yeast fitness is reported as no more than 0.5. For C29U C34G A43U C62U A65U A69C, the yeast fitness was no more than 0.5. Variant C29G C31U A37U C62U A70G has a yeast fitness of no more than 0.5. In the case of C29G C60U, the yeast fitness is reported as 0.576. C29U A43U A69C showed a yeast fitness of 0.735. For C29U C62A C66U, the yeast fitness was no more than 0.5. C29U A70G gave a yeast fitness of 0.887. For C29U C33G A69U, the yeast fitness was no more than 0.5. For C30A A43U C66U, the yeast fitness was 0.75. C29U A43U showed a yeast fitness of 1.04. In the case of C29U A43C, the yeast fitness is reported as 0.948. Work on C29G G50C C66A yielded a yeast fitness of 0.518. For C29U G38C A45G G51C, the yeast fitness was no more than 0.5. Work on C29U C34A G51A yielded a yeast fitness of 0.664. C29G G41A C61U showed a yeast fitness of 0.531. Work on C29U G63C yielded a yeast fitness of 0.728. Variant C29U C62G G68A has a yeast fitness of no more than 0.5. C29G C49U A65C showed a yeast fitness of no more than 0.5. C29U G51C G67A gave a yeast fitness of no more than 0.5. C29G U47G A57G A69U showed a yeast fitness of no more than 0.5. Work on C29G C49G G56A yielded a yeast fitness of no more than 0.5. Variant C29G U35A A42U has a yeast fitness of no more than 0.5. With C30A A36U A42G C60U A69C the yeast fitness was no more than 0.5. C29G A37C C60A A70G gave a yeast fitness of no more than 0.5. Variant C29G U35G A42G C61U has a yeast fitness of no more than 0.5. For C29G G68C, the yeast fitness was 0.595. C29G C49U G63A gave a yeast fitness of 0.513. Work on C29U C49U yielded a yeast fitness of 0.836. With C29U C33G G52A G58C the yeast fitness was 0.596. For C30A A69G, the yeast fitness was 0.915. In the case of C30A A69C, the yeast fitness is reported as 1.03. C29U C62U A70C showed a yeast fitness of 0.604. In the case of C29U G38C A43U C55U, the yeast fitness is reported as 0.516. Variant C29G U32C A42C has a yeast fitness of 0.54. In the case of C29G C33G U35G G44A A57G C66U A69U, the yeast fitness is reported as no more than 0.5. For C29U A65U, the yeast fitness was 0.754. Variant C29U A45C U53C C55U G56C C61A C66U has a yeast fitness of no more than 0.5. With C29G A37U the yeast fitness was 0.566. C29G A40G gave a yeast fitness of 0.648. Variant C30A A45G U53A has a yeast fitness of 1.1. In the case of C29U A43C G50C C60A, the yeast fitness is reported as 0.634. C29U C33A gave a yeast fitness of 0.7. For C29U C33G, the yeast fitness was 0.689. In the case of C30A A40U G58U, the yeast fitness is reported as no more than 0.5. C30A A36U C60U A69C showed a yeast fitness of 0.6. In the case of C29U U35C G44C C49U A57U G63A, the yeast fitness is reported as no more than 0.5. In the case of C29U G38A G48C C62G, the yeast fitness is reported as 0.525. With C29U A43U A70C the yeast fitness was 1.01. Work on C29G C34G yielded a yeast fitness of 0.563. C29U C33A C34U C46G showed a yeast fitness of no more than 0.5. C30A C34G showed a yeast fitness of 0.682. With C29G U32C C61G C66G the yeast fitness was no more than 0.5. With C30A A37C G41A A43U G44C A70G the yeast fitness was no more than 0.5. For C29U U47A A69U, the yeast fitness was 0.679. C29U C31A G44A showed a yeast fitness of 0.885. C29G C31A A43C G67A showed a yeast fitness of no more than 0.5. C29G C46U G56A gave a yeast fitness of no more than 0.5. C29U C61U gave a yeast fitness of 0.706. For C29U U35C, the yeast fitness was 0.95. C29G C49G G51U A57G showed a yeast fitness of no more than 0.5. Work on C29U C31A A40C G52A C61A yielded a yeast fitness of no more than 0.5. For C30A C31U A36G, the yeast fitness was 0.587. For C29U C31U U54G G68A, the yeast fitness was no more than 0.5. Work on C29U C31U U54G G68C yielded a yeast fitness of no more than 0.5. C29G C34U A42G gave a yeast fitness of no more than 0.5.
